According to article PMC10582660 (Clinical and Translational Science, 2023):
Where two headings read alike, the source gives them in different places.

What was measured:
[1] = assay type: in vivo, human
Method in brief: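 Open-label fixed-sequence crossover in 16 healthy adults (8 male, 8 female), arms ≥7 days apart, fasted from midnight. Oral 60 mg test compound tablet with 240 mL water at 50°C (baseline) or brewed green tea. Acute: tea (one bag, 240 mL water, 80°C, 3 min, cooled to 50°C) given with dose, then at 4 and 8 h. Chronic: tea three times daily for 4 days, then day 5 as acute.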

OCT2 = molecular target: T1, OCT2 (Homo sapiens, UniProt O15244); assay: Raloxifene as a substrate for uptake transporters; assay type: in vitro ADME; details: raloxifene 1, 10 μM, 2, 20 min, two‐fold cutoff
T1 sequence (O15244 1-555): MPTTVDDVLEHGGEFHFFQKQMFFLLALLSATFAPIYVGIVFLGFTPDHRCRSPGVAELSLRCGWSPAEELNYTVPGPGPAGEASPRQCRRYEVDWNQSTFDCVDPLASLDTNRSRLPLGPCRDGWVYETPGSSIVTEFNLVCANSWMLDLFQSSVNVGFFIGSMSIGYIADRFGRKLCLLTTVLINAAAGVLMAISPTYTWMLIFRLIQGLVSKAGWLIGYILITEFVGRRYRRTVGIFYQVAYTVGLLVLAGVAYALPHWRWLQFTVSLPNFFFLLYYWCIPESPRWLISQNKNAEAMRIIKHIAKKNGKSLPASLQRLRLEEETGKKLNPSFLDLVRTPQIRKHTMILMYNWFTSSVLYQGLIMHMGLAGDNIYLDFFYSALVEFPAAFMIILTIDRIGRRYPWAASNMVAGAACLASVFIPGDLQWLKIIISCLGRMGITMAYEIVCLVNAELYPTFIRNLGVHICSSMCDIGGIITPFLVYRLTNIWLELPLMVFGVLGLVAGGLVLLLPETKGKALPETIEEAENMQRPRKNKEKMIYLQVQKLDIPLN
Method in brief: (§1)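 Uptake of test compound (1 and 10 μM, 2 and 20 min) measured in transporter-expressing HEK293 or MDCKII cells or inside-out membrane vesicles. Run with positive-control probe substrates and inhibitors, plus empty-vector or untransfected control cells. Fold-accumulation relative to control cells judged against a two-fold cutoff for substrate status.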

[2] = Follow-up exploratory clinical study: plasma pharmacokinetics; assay type: in vivo, human; details: for Cmax / Tmax / AUC(0-t): both, human, plasma, oral; for AUC(0-t): AUC0–48h, geometric mean (CV%)
Method in brief: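 Six healthy adults (3 male, 3 female) in sequential arms ≥7 days apart: oral test compound with water, then with acute brewed green tea, then tea alone. Plasma sampled 0–48 h at the main-study times. Analysed by UHPLC–MS/MS for parent and glucuronides. […] Green tea/baseline ratios on log-transformed data, paired two-tailed t-test.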

[3] = after oral administration; cited from earlier work
OCT1 = molecular target: T2, OCT1 (Homo sapiens, UniProt O15245); assay: Raloxifene as a substrate for uptake transporters; assay type: in vitro ADME; details: raloxifene 1, 10 μM, 2, 20 min, two‐fold cutoff
T2 sequence (O15245 1-554): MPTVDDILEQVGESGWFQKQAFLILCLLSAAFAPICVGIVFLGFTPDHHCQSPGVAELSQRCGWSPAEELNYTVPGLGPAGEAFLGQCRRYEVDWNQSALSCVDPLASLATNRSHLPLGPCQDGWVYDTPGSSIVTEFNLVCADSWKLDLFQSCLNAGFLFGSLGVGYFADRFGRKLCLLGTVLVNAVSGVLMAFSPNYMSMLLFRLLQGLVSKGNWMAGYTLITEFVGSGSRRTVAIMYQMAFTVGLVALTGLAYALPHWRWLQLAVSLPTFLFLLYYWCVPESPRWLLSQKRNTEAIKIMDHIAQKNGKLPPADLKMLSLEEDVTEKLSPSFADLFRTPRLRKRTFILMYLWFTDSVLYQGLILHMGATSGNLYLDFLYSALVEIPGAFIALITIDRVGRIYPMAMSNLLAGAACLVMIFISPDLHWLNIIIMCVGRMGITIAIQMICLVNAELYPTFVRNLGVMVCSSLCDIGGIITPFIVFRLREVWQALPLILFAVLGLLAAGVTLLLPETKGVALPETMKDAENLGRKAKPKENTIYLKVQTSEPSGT
Method in brief: as §1

OATP1B3 = molecular target: T3, OATP1B3 (Homo sapiens, UniProt Q9NPD5); assay: Raloxifene as a substrate for uptake transporters; assay type: in vitro ADME; details: raloxifene 1, 10 μM, 2, 20 min, two‐fold cutoff
T3 sequence (Q9NPD5 1-702): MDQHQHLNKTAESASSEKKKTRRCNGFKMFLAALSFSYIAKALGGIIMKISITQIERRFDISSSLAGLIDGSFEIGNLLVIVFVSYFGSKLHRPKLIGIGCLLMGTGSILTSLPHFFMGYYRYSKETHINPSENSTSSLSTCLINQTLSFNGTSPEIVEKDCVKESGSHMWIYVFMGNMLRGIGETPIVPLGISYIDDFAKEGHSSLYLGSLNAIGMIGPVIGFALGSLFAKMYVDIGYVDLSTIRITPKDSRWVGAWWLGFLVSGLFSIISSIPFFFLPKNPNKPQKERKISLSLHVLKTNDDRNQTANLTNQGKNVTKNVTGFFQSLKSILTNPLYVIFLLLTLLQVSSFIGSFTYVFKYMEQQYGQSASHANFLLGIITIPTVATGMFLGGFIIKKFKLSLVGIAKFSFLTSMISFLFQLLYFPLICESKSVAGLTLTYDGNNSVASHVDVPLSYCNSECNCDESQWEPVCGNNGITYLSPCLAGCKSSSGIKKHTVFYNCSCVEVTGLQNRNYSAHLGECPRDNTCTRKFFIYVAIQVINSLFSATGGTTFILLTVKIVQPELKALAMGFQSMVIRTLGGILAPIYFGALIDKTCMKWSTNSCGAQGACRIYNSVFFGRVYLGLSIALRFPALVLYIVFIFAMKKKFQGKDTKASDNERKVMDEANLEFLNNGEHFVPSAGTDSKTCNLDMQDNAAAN
Method in brief: as §1

[4] = upon acute and chronic green tea administration
[5] = follow-up study, acute green tea vs baseline

With `O=C(c1ccc(OCCN2CCCCC2)cc1)c1c(-c2ccc(O)cc2)sc2cc(O)ccc12` [Raloxifene, raloxifene, reference compound] the “AUC0–48h green tea/baseline ratio (90% CI)” value ([1]; acute green tea vs baseline) was 0.53 (0.43–0.64), the “AUC0–96h green tea/baseline ratio (90% CI)” value ([1]; acute green tea vs baseline) was 0.57 (0.46–0.70) and the “Cmax,1 green tea/baseline ratio (90% CI)” value ([1]; acute green tea vs baseline) was 0.37 (0.28–0.50). For the same compound, the “t 1/2 green tea/baseline ratio (90% CI)” value ([1]; acute green tea vs baseline) was 0.95 (0.81–1.12), the “AUC0–96h green tea/baseline ratio (90% CI)” value ([1]; acute green tea vs baseline, listed as raloxifene) was 0.57 and the “geometric mean green tea/baseline raloxifene AUC0–96h ratio” value ([1]; after both acute and chronic administration) was ~ 0.60. The half-life ([1]; both, human, plasma, oral, geometric mean terminal half‐life, unchanged upon acute and chronic green tea administration) was roughly 24 h, the Tmax ([1]; both, human, plasma, oral, median t max,1, unchanged upon acute and chronic green tea administration) was roughly 2 h and the “AUC0–48h green tea/baseline ratio (90% CI)” value ([1]; chronic green tea vs baseline) was 0.56 (0.43–0.72). For the same compound, the “AUC0–96h green tea/baseline ratio (90% CI)” value ([1]; chronic green tea vs baseline) was 0.66 (0.54–0.81), the “Cmax,1 green tea/baseline ratio (90% CI)” value ([1]; chronic green tea vs baseline) was 0.39 (0.24–0.64) and the “t 1/2 green tea/baseline ratio (90% CI)” value ([1]; chronic green tea vs baseline) was 0.89 (0.75–1.04). The “AUC0–96h green tea/baseline ratio (90% CI)” value ([1]; chronic green tea vs baseline, listed as raloxifene) was 0.66, the “magnitude of the decrease in raloxifene AUC with green tea” value ([1]; main study) was ~ 40% and the tolerability ([1]; main study, 16 participants, no severe adverse events reported) was “well tolerated”. The “AUC0–48h ratio” value [1, 4] was 0.53–0.56, the “Cmax,1 ratio” value [1, 4] was 0.37–0.39 and the “fold‐accumulation” value (OCT2) was 0.90–1.15. The Cmax [2] was 0.28 nM, the Tmax [2] was 1 h and the Cmax ([2]; 60 mg) was 0.32 nM. It also gave a Tmax ([2]; 60 mg) of 1.25 h, an AUC(0-t) ([2]; 60 mg, follow-up study, six healthy adults, baseline) of 8.25 nM·h and an AUC(0-t) ([2]; follow-up study, acute green tea) of 7.46 nM·h. For the same compound, the “AUC0–48h green tea/baseline ratio (90% CI)” value [2, 5] was 0.90 (0.77–1.03), the “Cmax,1 green tea/baseline ratio (90% CI)” value [2, 5] was 0.87 (0.72–1.07) and the “magnitude of the decrease in raloxifene AUC with green tea” value ([2]; follow‐up study) was 10%. For the same compound, the oral bioavailability [3] was less than 2%, the “fold‐accumulation” value (OCT1) was 1.13–1.52 and the “fold‐accumulation” value (OATP1B3) was 1.56–1.70.
